Most compounds without a hit are left out; they make up all but 3.4% or so of the library.
TAAR1 agonist – human TAAR1 agonism | Q96RJ0 | CHO RD-HGA16 TAAR1, Fluo-8 calcium fluorescence; vehicle wells 0%, saturating PEA agonist 100% | activation, % at 3 µM | 0.99% of 360,000 active | AID 624467;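 active = activation above the mean activation of all test compounds in the run plus 3 SD, cut at about 38% in these data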
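Test system: RD-HGA16 (CHO) cells co-expressing Gα16 and hTAAR1 / Benchmarks: DMSO vehicle as 0%, PEA at EC100 as 100% / Repeats: no replicates (n 1) / Measure: % activation from peak over basal fluorescence ratio, DMSO-to-PEA scaled / Timing: 17-24 h plating, Fluo-8 75 min 37 °C, 30 min RT / Technique: kinetic Fluo-8 calcium fluorescence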
GPR7 antag – antagonists of human GPR7 (neuropeptides B/W receptor 1); P48145; GPR7-expressing cells, fluorescence antagonist assay; inhibition, % at 4.4 µM; 1.1% of 290,000 active; AID 1861; in the data active = inhibition above about 16%, passing the limit was not always enough;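 note: cells stimulated with the agonist NPW; 0% = agonist with vehicle and 100% = vehicle without agonist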
TRPML3 ag – human mucolipin-3 channel agonism; Q8TDD5; HEK293 TRPML3-YFP, Fluo-8 calcium fluorescence; 100% = the carbachol control signal; activation, % at 3 µM; 0.29% of 220,000 active; AID 1448;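 active = activation above its plate's cutoff, the mean activation of the plate's test wells plus 3 SD, cut at about 12% in these data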;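 note: 0% = DMSO only wells and 100% = carbachol wells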
Target sequence (Q8TDD5 whole entry, looked up): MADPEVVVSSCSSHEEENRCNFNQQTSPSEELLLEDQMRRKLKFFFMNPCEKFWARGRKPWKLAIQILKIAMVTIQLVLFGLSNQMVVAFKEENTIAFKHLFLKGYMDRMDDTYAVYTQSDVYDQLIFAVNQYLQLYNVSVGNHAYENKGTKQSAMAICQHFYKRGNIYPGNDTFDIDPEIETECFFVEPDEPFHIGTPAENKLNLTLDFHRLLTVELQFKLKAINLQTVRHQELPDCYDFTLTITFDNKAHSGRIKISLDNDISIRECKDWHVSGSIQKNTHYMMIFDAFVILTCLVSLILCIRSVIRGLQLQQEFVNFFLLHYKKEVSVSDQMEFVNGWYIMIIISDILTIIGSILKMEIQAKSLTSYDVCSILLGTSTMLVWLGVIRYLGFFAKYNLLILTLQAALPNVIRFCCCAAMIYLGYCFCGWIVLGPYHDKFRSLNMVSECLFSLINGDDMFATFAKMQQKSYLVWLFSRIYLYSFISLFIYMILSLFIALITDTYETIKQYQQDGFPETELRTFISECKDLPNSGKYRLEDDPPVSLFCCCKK
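Test system: TRPML3-YFP stable HEK293 cells. Doses: single point at 3 µM. Incubation: dye loading 1 h 37 °C then 30 min ambient, 125 s read. Signal: Fluo-8 calcium dye fluorescence, ex 470-495, em 515-575 nm. Measure: percent activation from peak-to-basal fluorescence ratio, scaled between DMSO and carbachol.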
LANA-H2B inh – blocks KSHV LANA binding to histone H2A/H2B. cell-free LANA-H2A/H2B peptide, fluorescence polarization. inhibition, % (test concentration not listed). 0.6% of 320,000 active. AID 2629; in the data active = inhibition mostly above about 10%, no sharp cut-off; inactive = mostly below about 6.7%
TAAR1 antagonist – human TAAR1 antagonism; Q96RJ0; CHO RD-HGA16 TAAR1, Fluo-8 calcium fluorescence, antagonist; inhibition, % at 3 µM; 1.5% of 360,000 active; AID 624466;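 active = inhibition above a per-plate cutoff, the mean inhibition of test compounds on that plate plus 3 SD, cut at about 49% in these data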;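 note: 0% = DMSO plus EC80 beta-PEA response and 100% = DMSO alone without agonist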
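System: CHO RD-HGA16 cells bearing hTAAR1. Reagent: EC80 β-phenethylamine stimulus. Schedule: seeding 17-24 h prior, 75-min 37 °C, 30-min RT dye loading. Signal: Fluo-8 intracellular calcium dye fluorescence, real-time kinetic reads. Read-out: % inhibition from peak post-agonist over basal fluorescence ratio. Benchmarks: vehicle wells and EC80 agonist wells. Replicates: n of 1.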
zfTRPN1 agonist – zebrafish TRPN1 (NompC) channel agonism; HEK293 zebrafish TRPN1-YFP, Fluo-8 calcium fluorescence; 100% = response to 87 µM carbachol; activation, % at 3 µM; AID 1424; 0.18% of 220,000 active;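 active = activation above its plate's cutoff, the mean activation of test wells on that plate plus 3 SD, cut at about 19% in these data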;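 note: 0% = DMSO alone and 100% = 87 µM carbachol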
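Material – zebrafish TRPN1-YFP in HEK293 cells · Doses – 3 µM single point · Schedule – dye 1 h 37 °C plus 30 min RT · Signal – Fluo-8 calcium fluorescence, excitation 470-495 nm, emission 515-575 nm · Read-out – % activation versus carbachol response · Control set – carbachol high, DMSO low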
TAAR1 ag confirm – human TAAR1 agonism, confirmed. shares compounds with TAAR1 agonist. CHO RD-HGA16 TAAR1, Fluo-8 calcium fluorescence; scaled: DMSO 0%, maximal phenethylamine 100%. activation, % at 3 µM. 82% of 2,400 active;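 active = activation above a cutoff set at the run's mean compound activation plus 3 SD, cut at about 39% in these data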
Ga16 ag counter – nonselective agonist in parental cells, TAAR1 agonist counter-screen. shares compounds with TAAR1 agonist. CHO-Ga16 parental, Fluo-8 calcium fluorescence; normalized to maximal ATP response, DMSO zero. activation, % at 3 µM. 50% of 2,400 active. AID 651787;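 active = activation above the run cutoff, the mean activation over all tested wells plus 3 SD, cut at about 12% in these data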;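 note: 0% = DMSO wells and 100% = maximal ATP response on the peak over basal ratio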
TAAR1 desens – TAAR1 response desensitization, agonist counter-screen | shares compounds with TAAR1 agonist | CHO RD-HGA16 hTAAR1, Fluo-8 calcium, beta-PEA response inhibition | inhibition, % at 3 µM | 46% of 2,400 active;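 active = inhibition above the run cutoff, the mean inhibition of all test compounds plus 3 SD, cut at about 49% in these data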;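 note: beta-PEA stimulus applied at its EC80; loss of beta-PEA calcium signal after compound pretreatment read as receptor desensitization; 0% = DMSO with beta-PEA at EC80 and 100% = DMSO alone without agonist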
Ga16 nonsel ant – nonselective Ga16 antagonist in TAAR1 agonist counter-screen | shares compounds with TAAR1 agonist | CHO-Ga16 ATP-induced calcium, Fluo-8 fluorescence | inhibition, % at 3 µM | 39% of 2,400 active | AID 651952;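 active = inhibition above the plate's mean compound inhibition plus 3 SD, computed per plate, cut at about 22% in these data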;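 note: 0% = EC80 ATP with DMSO and 100% = DMSO wells without ATP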
Active calls of the source: *; ! = repeats disagree.

How did Cc1ccc(-c2cc(-c3ccccc3)cc(-c3ccccc3)[n+]2-c2ccc(C(=O)O)cc2)cc1 do in these assays?
TAAR1 agonist: 6; LANA-H2B inh: -1; TAAR1 antagonist: 13

How did O=C1NC(=O)N(c2ccc(Cl)cc2)C(=O)/C1=C\c1ccc(Sc2nc3ccccc3[nH]2)o1 do in these assays?
TAAR1 agonist: 60*; GPR7 antag: -3; TRPML3 ag: 12*; LANA-H2B inh: 0; TAAR1 antagonist: 34; zfTRPN1 agonist: 22*; TAAR1 ag confirm: 6; Ga16 ag counter: 7; TAAR1 desens: 17; Ga16 nonsel ant: 20

What do the screens show for `COc1cc(CCN)ccc1O`?
TAAR1 agonist: 90*; LANA-H2B inh: 2; TAAR1 antagonist: 31; TAAR1 ag confirm: 87*; Ga16 ag counter: 4; TAAR1 desens: 67*; Ga16 nonsel ant: 7

Results for O=C1NCN(c2ccccc2)C12CCNCC2 ?
TAAR1 agonist: 4; GPR7 antag: -3; TRPML3 ag: 1; LANA-H2B inh: 0; TAAR1 antagonist: -12; zfTRPN1 agonist: 0

What do the screens show for `CC1OC(NCCc2ccccc2)C(O)C(O)C1O` (stereo not given)?
GPR7 antag: 5; TRPML3 ag: 0; LANA-H2B inh: 4; zfTRPN1 agonist: -1; Ga16 ag counter: 0; Ga16 nonsel ant: 2

Results for O=C(/C=C/c1ccccc1)N1Cc2ccccc2-n2nncc2C1 ?
TAAR1 agonist: 1; TAAR1 antagonist: -11

Results for CCCC1(CC(C)CC)C(=O)NC(=O)NC1=O (stereo not given) ?
TAAR1 agonist: 51*; TAAR1 antagonist: 4; TAAR1 ag confirm: 78*; Ga16 ag counter: 0; TAAR1 desens: 25; Ga16 nonsel ant: 10

Results for CNC(=O)Oc1ccccc1C1CCCCC1 ?
TAAR1 agonist: 0; TAAR1 antagonist: -26

Results for Cc1ccc(N2C(=O)NC(=O)/C(=C\C=C\c3ccco3)C2=O)cc1C ?
TAAR1 agonist: 54*; GPR7 antag: -8; TRPML3 ag: 2; LANA-H2B inh: 5; TAAR1 antagonist: 35; zfTRPN1 agonist: 3; TAAR1 ag confirm: 76*; Ga16 ag counter: 48*; TAAR1 desens: 69*; Ga16 nonsel ant: 29*

How did COc1ccc(CCNC2CCCCCC2)cc1 do in these assays?
TAAR1 agonist: 4; GPR7 antag: -13; LANA-H2B inh: 6; TAAR1 antagonist: 2

What do the screens show for `COc1ccc(C(=O)CN2CCCCC2)cc1`?
TAAR1 agonist: 8; GPR7 antag: -14; TRPML3 ag: 0; LANA-H2B inh: -5; TAAR1 antagonist: -3; zfTRPN1 agonist: 1

Results for COC(=O)C1CC(OC(C)=O)C(=O)[C@H]2C1(C)CC[C@H]1C(=O)OC(c3ccoc3)CC12C (stereo not given in full) ?
TAAR1 agonist: 0; TAAR1 antagonist: 14

Results for N[C@H](CO)Cc1ccccc1 ?
TAAR1 agonist: 52*; TAAR1 antagonist: 14; TAAR1 ag confirm: 74*; Ga16 ag counter: 1; TAAR1 desens: 37; Ga16 nonsel ant: 9

Results for N#CCCC#N ?
TAAR1 agonist: 5; TAAR1 antagonist: -14

How did COc1ccccc1CCNCc1ccc(OC)c(OC)c1OC do in these assays?
TAAR1 agonist: 62*; GPR7 antag: 1; TRPML3 ag: 0; LANA-H2B inh: -2; TAAR1 antagonist: 55*; zfTRPN1 agonist: 1; TAAR1 ag confirm: 85*; Ga16 ag counter: 3; TAAR1 desens: 74*; Ga16 nonsel ant: 0

Results for CC(Cc1ccccc1Sc1ccccc1)N(C)C (stereo not given) ?
TAAR1 agonist: 48*; GPR7 antag: -4; TRPML3 ag: 0; LANA-H2B inh: 0; TAAR1 antagonist: 9; zfTRPN1 agonist: 0; TAAR1 ag confirm: 70*; Ga16 ag counter: 2; TAAR1 desens: 12; Ga16 nonsel ant: 10

What do the screens show for `Cc1ccc(OC(=O)N(C)C[C@H]2OCc3cnnn3CCCC(=O)N([C@H](C)CO)C[C@@H]2C)cc1`?
TAAR1 agonist: 1; TAAR1 antagonist: -6

Results for Fc1ccc(CNCCc2ccccc2)cc1 ?
TAAR1 agonist: 49*; GPR7 antag: -5; TRPML3 ag: 1; LANA-H2B inh: -1; TAAR1 antagonist: -21; zfTRPN1 agonist: 0; TAAR1 ag confirm: 76*; Ga16 ag counter: 15*; TAAR1 desens: 27; Ga16 nonsel ant: -1

What do the screens show for `CC(=O)OC1CCC2(C)C3CCC4(C)C(OC(C)=O)CCC4C3C(C)C2(O)C1` (stereo not given)?
TAAR1 agonist: 2; TAAR1 antagonist: -19

How did O=C1NCN(c2ccccc2)C12CCN(C(c1ccnc3ccccc13)c1nnnn1C1CCCCC1)CC2 (stereo not given) do in these assays?
TAAR1 agonist: 0; TAAR1 antagonist: 3

What do the screens show for `CN1C[C@H](CO)C[C@@H]2c3cccc4[nH]cc(c34)C[C@H]21`?
TAAR1 agonist: 42*; GPR7 antag: -13; LANA-H2B inh: 0; TAAR1 antagonist: 1; TAAR1 ag confirm: 57*; Ga16 ag counter: 0; TAAR1 desens: 20; Ga16 nonsel ant: -4

What do the screens show for `O=C(c1cccnc1)N1Cc2ccccc2-n2nncc2C1`?
TAAR1 agonist: 0; TAAR1 antagonist: -11

How did NC1CC2CCCCC2CC1(O)c1ccccc1 (stereo not given) do in these assays?
TAAR1 agonist: 1; TAAR1 antagonist: -6
